# Measured values collected from several papers.
# Lines come from different studies, so protocols differ.
# Cell line: HT-29
Compound,effect on,method,time,IC50
NCCCC[C@@H](N)C(=O)Nc1ccc(-n2nc(C(F)(F)F)cc2-c2ccc3c(ccc4ccccc43)c2)cc1,cell growth or viability,MTT,24 h,3.2 µg/mL
COc1ccc(-c2cc3nccn3c(Nc3ncccc3C(N)=O)n2)cc1OC,IL-8 release,,24 h,> 2.56 µM
c1csc([I+]c2cccs2)c1,cell growth or viability,trypan blue,48 h,~2.5 µM
COc1cc(Nc2nccc(-c3cnn4nc(OC)ccc34)n2)cc(C(F)(F)F)c1,cell growth or viability,ATP luminescence,,0.33 µM
CN1C(=O)/C(=N\NC(=O)c2cc3ccccc3[nH]2)c2ccccc21,cell growth or viability,,,12.9 µM
CC(C)n1c(/C=C/C(O)CC(O)CC(=O)O)c(-c2ccc(F)cc2)c2ccccc21 (stereo not shown),cell growth or viability,SRB,72 h,1.67 µg/mL
O=c1cc(CO)occ1[O-].[Cl-].[W+4].c1cc[cH-]c1.c1cc[cH-]c1,cell growth or viability,MTT,,200 µM
CN1C(=O)/C(=N\NC(=O)c2cc3ccccc3[nH]2)c2cc(F)ccc21,cell growth or viability,,,8.92 µM
COc1c(C)c(OC)c2c(c1C)OC(c1ccccc1)CC2=O (stereo not shown),cell growth or viability,SRB,72 h,> 50 µM
CC(=O)c1ccc(/N=N/c2cc(/C=C/C(=O)O)ccc2O)cc1,cell growth or viability,MTT,,> 50 µM
O=C(O)C[C@H](O)C[C@H](O)/C=C/c1c(C2CC2)nc2ccccc2c1-c1ccc(F)cc1,cell growth or viability,SRB,72 h,0.09 µg/mL
C1CCCC1.C1CCCC1.[Cl][W][Cl],cell growth or viability,MTT,,10000 µM
CC(=O)O[C@H]1C(=O)[C@@]2(C)[C@H]([C@H](OC(=O)c3ccccc3)[C@]3(O)C[C@H](OC(=O)[C@H](O)[C@@H](NC(=O)c4ccccc4)c4ccccc4)C(C)=C1C3(C)C)[C@]1(OC(C)=O)CO[C@@H]1C[C@@H]2O,cell growth or viability,,,0.0006 µM
CCN(CC)CCNC(=O)c1c(C)[nH]c(/C=C2\C(=O)Nc3ccc(F)cc32)c1C,cell growth or viability,,,10.1 µM
CC[C@]1(O)C[C@H]2CN(CCc3c([nH]c4ccccc34)[C@@](C(=O)OC)(c3cc4c(cc3OC)N(C=O)[C@H]3[C@@](O)(C(=O)OC)[C@H](OC(C)=O)[C@]5(CC)C=CCN6CC[C@]43[C@@H]65)C2)C1,cell growth or viability,fluorescence,72 h,0.0004 µM
O=C(O)c1cc(O)c(O)c(O)c1,cell growth or viability,MTT,,16.3 µM
CN1C(=O)/C(=N\NC(=O)c2cc3ccccc3[nH]2)c2cc(Br)ccc21,cell growth or viability,,,3.68 µM
NCC(=O)Nc1ccc(-n2nc(C(F)(F)F)cc2-c2ccc3c(c2)Nc2ccccc2S3)cc1,cell growth or viability,MTT,24 h,6.2 µg/mL
CC(=O)c1cccc(N=Nc2c(C(=O)O)cc(O)c(O)c2O)c1,cell growth or viability,MTT,,10.2 µM
COc1cccc(C(=O)O[C@@H]2CN3Cc4c(cc5c(c4OC)OCO5)[C@@]24C=C[C@H](OC)C[C@@H]34)c1,cell growth or viability,WST-1,,> 10 µM
CN1C(=O)/C(=N\NC(=O)c2cc3ccccc3[nH]2)c2cc(Cl)ccc21,cell growth or viability,,,5.67 µM
CCOc1cc(OCC)cc(C(=O)O[C@@H]2CN3Cc4c(cc5c(c4OC)OCO5)[C@@]24C=C[C@H](OC)C[C@@H]34)c1,cell growth or viability,WST-1,,> 10 µM
Cc1ccc(-n2nc(C(C)(C)C)cc2NC(=O)Nc2ccc(OCCN3CCOCC3)c3ccccc23)cc1,IL-8 release,,24 h,> 1.9 µM
C#C[C@@]1(O)[C@@H](COP(=O)(O)OC[C@H]2O[C@@H](n3cc(F)c(=O)[nH]c3=O)C[C@@H]2O)O[C@@H](n2ccc(N)nc2=O)[C@@H]1O,cell growth or viability,SRB,72 h,0.0054 µM
COc1ccc2c(c1)/C(=N/NC(=O)c1cc3ccccc3[nH]1)C(=O)N2C,cell growth or viability,,,5.73 µM
CC(=O)c1ccc(N=Nc2c(C(=O)O)cc(O)c(O)c2O)cc1,cell growth or viability,MTT,,14.6 µM
COc1c2c(cc3c1OCO3)[C@]13C=C[C@H](OC)C[C@H]1N(C2)C[C@H]3OC(=O)c1cccc(C)c1,cell growth or viability,WST-1,,> 10 µM
O=C(N/N=C1\C(=O)N(c2ccccc2)c2ccccc21)c1cc2ccccc2[nH]1,cell growth or viability,,,6.34 µM
